Activity calls are given as the source filed them. No cut-off for these calls is given here.
How the values were obtained:
MCF7 = test: Antiproliferative activity against human MCF7 cells after 48 hrs by MTT assay; assay type: functional, cell-based; conditions: MCF7, 48 h
Method in brief: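 MCF-7 cells were grown to log phase in RPMI 1640 with 10% FBS, diluted to 2 × 10⁴ cells/mL and seeded, then held 24 h at 37 °C, 5% CO₂. Compounds at pre-set concentrations went into six wells, with staurosporine as positive reference, for 48 h. MTT in PBS (2.5 mg/mL) was added, incubation ran overnight at 37 °C, and OD was read at 570 nm. Triplicate wells per concentration; assay run ≥3 times.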

B16-F10 = test: Antiproliferative activity against mouse B16F10 cells after 48 hrs by MTT assay; assay type: functional, cell-based; conditions: B16-F10, 48 h
[1] = Inhibition of bovine brain FAK after 20 mins by turbidimetry; set-up: species or system Bos taurus
[2] = target: Focal adhesion kinase 1 (Homo sapiens) (UniProt Q05397); test: Inhibition of FAK in human MCF7 cells at 2 to 8 uM by Western blot analysis; assay type: cell-based
Method in brief: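 After treatment, cells were PBS-washed and lysed in Tris/NaCl/PMSF/Na₃VO₄/NP-40/glycerol buffer with phosphatase and protease inhibitors, then spun at 12,000g for 5 min. Protein was measured by BCA, resolved on 10% SDS–PAGE and transferred to PVDF. Membranes were blocked in 5% nonfat milk for 2 h at room temperature, probed with primary antibodies overnight at 4 °C, then HRP secondary. Representative of three independent experiments.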

Chain of Focal adhesion kinase 1 (Homo sapiens) (Q05397 2-1052 limits assumed): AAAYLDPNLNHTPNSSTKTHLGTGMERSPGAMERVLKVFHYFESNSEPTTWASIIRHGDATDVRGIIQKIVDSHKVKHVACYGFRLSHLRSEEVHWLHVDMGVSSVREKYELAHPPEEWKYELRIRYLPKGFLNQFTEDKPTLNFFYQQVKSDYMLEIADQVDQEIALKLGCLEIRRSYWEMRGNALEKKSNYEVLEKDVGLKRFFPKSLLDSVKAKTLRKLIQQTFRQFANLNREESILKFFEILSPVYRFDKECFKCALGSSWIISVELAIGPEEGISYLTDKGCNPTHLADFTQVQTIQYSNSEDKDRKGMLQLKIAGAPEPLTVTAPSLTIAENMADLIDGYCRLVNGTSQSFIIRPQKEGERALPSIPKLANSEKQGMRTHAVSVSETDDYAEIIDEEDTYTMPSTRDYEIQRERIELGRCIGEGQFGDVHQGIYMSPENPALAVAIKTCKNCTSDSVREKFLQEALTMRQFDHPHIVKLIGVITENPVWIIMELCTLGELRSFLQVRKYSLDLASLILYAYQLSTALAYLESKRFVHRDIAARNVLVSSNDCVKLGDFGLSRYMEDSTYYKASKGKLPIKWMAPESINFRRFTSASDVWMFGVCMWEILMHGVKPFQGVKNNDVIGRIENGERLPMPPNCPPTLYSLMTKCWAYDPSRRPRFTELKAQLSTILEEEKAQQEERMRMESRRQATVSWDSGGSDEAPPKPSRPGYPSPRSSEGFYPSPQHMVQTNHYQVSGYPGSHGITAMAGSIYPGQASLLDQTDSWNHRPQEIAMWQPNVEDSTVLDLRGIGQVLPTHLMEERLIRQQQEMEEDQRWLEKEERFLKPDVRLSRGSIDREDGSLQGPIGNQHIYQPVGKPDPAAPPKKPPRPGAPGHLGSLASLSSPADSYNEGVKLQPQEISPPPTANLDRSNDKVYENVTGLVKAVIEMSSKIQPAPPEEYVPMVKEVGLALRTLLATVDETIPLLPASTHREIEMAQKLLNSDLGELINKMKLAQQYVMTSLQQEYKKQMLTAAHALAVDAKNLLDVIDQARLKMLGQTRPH

Structure (SMILES) | IC50 (MCF7) | IC50 (B16-F10) | IC50 [1] | inhibition [2]
COc1ccc(-c2nnc(NC(=O)c3cccnc3)s2)cc1 | 2.99 µM | 2.36 µM | 9.75 µM | –
O=C(Nc1nnc(-c2ccc(Cl)cc2)s1)c1ccccc1 | 4.85 µM | 4.06 µM | 12.7 µM | –
Cc1ccc(-c2nnc(NC(=O)c3cccnc3)s2)cc1 | 4.52 µM | 3.88 µM | 12.4 µM | –
O=C(Nc1nnc(-c2ccc(Cl)cc2)s1)c1ccccc1O | 1.02 µM | 1.15 µM | 6.79 µM | –
O=C(Nc1nnc(-c2ccccc2)s1)c1cc(Br)ccc1O | 1.28 µM | 1.28 µM | 7.25 µM | –
O=C(Nc1nnc(-c2ccccc2)s1)c1ccc(F)cc1 | 4.85 µM | 4.36 µM | 14 µM | –
O=C(Nc1nnc(-c2ccc(F)cc2)s1)c1ccccc1O | 1.21 µM | 1.16 µM | 7.02 µM | –
O=C(Nc1nnc(-c2ccccc2)s1)c1cccnc1 | 8.22 µM | 6.18 µM | 18.6 µM | –
O=C(Nc1nnc(-c2ccccc2)s1)c1ccccc1O | 2.76 µM | 2.02 µM | 9.36 µM | –
O=C(Nc1nnc(-c2ccc(F)cc2)s1)c1cc(Cl)ccc1O | 0.75 µM | 0.68 µM | 6.13 µM | –
COc1ccc(C(=O)Nc2nnc(-c3ccccc3)s2)cc1 | 1.83 µM | 1.75 µM | 7.89 µM | –
CN[C@@H]1C[C@H]2O[C@@](C)([C@@H]1OC)n1c3ccccc3c3c4c(c5c6ccccc6n2c5c31)C(=O)NC4 [STAUROSPORINE] | 3.07 µM | – | – | –
COc1ccc(-c2nnc(NC(=O)c3ccccc3)s2)cc1 | 1.55 µM | 1.58 µM | 7.71 µM | –
COc1ccc(-c2nnc(NC(=O)c3ccccc3O)s2)cc1 | 2.17 µM | 1.39 µM | 7.47 µM | –
O=C(Nc1nnc(-c2ccc(F)cc2)s1)c1cc(Br)ccc1O | 0.86 µM | 1.02 µM | 6.41 µM | –
O=C(Cc1ccccc1)Nc1nnc(-c2ccc(Br)cc2)s1 | 7.52 µM | 9.06 µM | 21.5 µM | –
O=C(Nc1nnc(-c2ccc(Cl)cc2)s1)c1cc(Br)ccc1O | 0.67 µM | 0.56 µM | 5.85 µM | –
O=C(Nc1nnc(-c2ccccc2)s1)c1ccccc1 | 5.87 µM | 5.15 µM | 16.2 µM | –
Cc1ccc(C(=O)Nc2nnc(-c3ccccc3)s2)cc1 | 3.28 µM | 2.76 µM | 9.84 µM | –
Cc1ccc(-c2nnc(NC(=O)c3ccccc3)s2)cc1 | 3.57 µM | 3.52 µM | 11.7 µM | –
O=C(Nc1nnc(-c2ccc(Cl)cc2)s1)c1cc(Cl)ccc1O | 0.45 µM | 0.31 µM | 5.32 µM | Active
Cc1ccc(-c2nnc(NC(=O)c3ccccc3O)s2)cc1 | 2.36 µM | 1.97 µM | 8.54 µM | –
O=C(Nc1nnc(-c2ccc(F)cc2)s1)c1ccccc1 | 5.35 µM | 4.75 µM | 15.5 µM | –
O=C(Nc1nnc(-c2ccccc2)s1)c1ccc(Cl)cc1 | 4.49 µM | 4.65 µM | 11.9 µM | –
O=C(Cc1ccccc1)Nc1nnc(-c2ccc(Cl)cc2)s1 | 6.47 µM | 8.23 µM | 19.7 µM | –
O=C(Nc1nnc(-c2ccccc2)s1)c1cc(Cl)ccc1O | 1.12 µM | 1.14 µM | 6.89 µM | –

Source: ChEMBL document CHEMBL2016570, “Synthesis, biological evaluation, and molecular docking studies of 1,3,4-thiadiazol-2-amide derivatives as novel anticancer agents” (Bioorg Med Chem, 2012)
